pIC50: −log10 of the molar value. Activity calls are given as the source filed them. The calls are words filed in the database; no cut-off is given here.
Tests used:
[1] = target: T1, Amine oxidase [flavin-containing] B (Homo sapiens, UniProt P27338)
T1 sequence (P27338 whole entry): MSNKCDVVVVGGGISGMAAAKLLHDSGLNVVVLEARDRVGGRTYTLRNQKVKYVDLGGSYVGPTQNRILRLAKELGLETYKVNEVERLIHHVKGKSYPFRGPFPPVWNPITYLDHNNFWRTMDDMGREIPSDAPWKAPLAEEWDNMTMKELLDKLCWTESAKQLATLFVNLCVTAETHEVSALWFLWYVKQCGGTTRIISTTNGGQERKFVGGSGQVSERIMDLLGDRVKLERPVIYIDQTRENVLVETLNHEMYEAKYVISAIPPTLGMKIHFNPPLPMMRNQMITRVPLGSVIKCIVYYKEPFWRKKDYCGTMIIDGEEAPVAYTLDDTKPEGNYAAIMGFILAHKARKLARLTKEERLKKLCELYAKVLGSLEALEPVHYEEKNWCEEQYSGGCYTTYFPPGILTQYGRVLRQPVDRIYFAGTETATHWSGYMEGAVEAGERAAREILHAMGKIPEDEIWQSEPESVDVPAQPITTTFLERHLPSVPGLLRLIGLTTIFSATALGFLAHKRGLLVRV

[2] = target: T2, Amine oxidase [flavin-containing] A (Homo sapiens, UniProt P21397); assay: Inhibition of recombinant human MAO-A at 10 uM using kynuramine as substrate after 30 mins by fluorescence method relative to control; settings: 0.5 h
T2 sequence (P21397 whole entry): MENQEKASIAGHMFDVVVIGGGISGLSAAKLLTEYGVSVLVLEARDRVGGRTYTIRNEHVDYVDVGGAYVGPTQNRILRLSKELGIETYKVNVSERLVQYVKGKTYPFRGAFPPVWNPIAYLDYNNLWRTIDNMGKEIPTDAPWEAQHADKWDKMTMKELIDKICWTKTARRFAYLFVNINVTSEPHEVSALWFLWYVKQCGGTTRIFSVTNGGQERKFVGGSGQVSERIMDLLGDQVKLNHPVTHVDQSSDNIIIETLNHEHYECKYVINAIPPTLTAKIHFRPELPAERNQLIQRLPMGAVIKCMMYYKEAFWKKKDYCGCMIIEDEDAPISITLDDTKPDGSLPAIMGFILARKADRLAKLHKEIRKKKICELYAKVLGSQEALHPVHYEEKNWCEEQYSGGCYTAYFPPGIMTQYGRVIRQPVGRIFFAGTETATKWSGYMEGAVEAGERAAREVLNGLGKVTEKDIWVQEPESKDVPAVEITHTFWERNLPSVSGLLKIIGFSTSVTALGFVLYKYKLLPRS

[3] = target: BuChE (butyrylcholinesterase) (Equus caballus, UniProt P81908); assay: Inhibition of equine serum BuChE at 50 uM incubated for 15 mins by Ellman's method relative to control; settings: horse
[4] = Antioxidant activity assessed as trolox equivalent of […]-induced radical scavenging activity measured every minute for 90 mins by ORAC fluorescein assay; format: functional
Summary of the method: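 Measured by the ORAC-FL fluorescein method. Values are given as μM Trolox equivalent per μM of test compound.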

Acetylcholinesterase = Acetylcholinesterase (Electrophorus electricus, UniProt O42275); assay: Inhibition of electric eel AChE using acetylthiocholine as substrate incubated for 15 mins by Ellman's method
[5] = Selectivity index, ratio of IC50 for equine serum BuChE to IC50 for electric eel AChE
Summary of the method: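 IC50 values for E. electricus AChE and equine serum BuChE came from a modified Ellman assay, each the mean of three independent experiments run in triplicate. The selectivity index is the ratio of the two IC50 values.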

Cholinesterase = Cholinesterase (Equus caballus, UniProt P81908); format: ADME
[6] = Effective permeability of the compound by PAMPA; format: physicochemical; settings: read-out: Peff
PC-12 [7] = assay: Protection against H2O2-induced cell injury in rat PC12 cells assessed as cell viability at 1 uM preincubated for 2 hrs followed by H2O2 addition measured after 24 hrs by MTT assay (reference value: 46.5%); format: functional; settings: read-out: Activity
Summary of the method: (§1)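 PC12 cells were injured with 100 μM H2O2. Viability was measured by MTT reduction and compared with untreated control and with the H2O2-only group.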

[8] = target: Acetylcholinesterase (Electrophorus electricus) (UniProt O42275); settings: 0.5 to 2 uM
[9] = Metal chelating activity assessed as mole fraction of compound required to show 1:1 stoichiometry for Cu2+-compound complex at 37.5 uM after 30 mins by UV-Visible spectrophotometric method
[10] = Metal chelating activity assessed as compound-Zn2+ complex formation at 37.5 uM after 30 mins by UV-Visible spectrophotometric method
[11] = Metal chelating activity assessed as compound-Fe2+ complex formation at 37.5 uM after 30 mins by UV-Visible spectrophotometric method
PC-12 [12] = assay: Protection against H2O2-induced cell injury in rat PC12 cells assessed as cell viability at 10 uM preincubated for 2 hrs followed by H2O2 addition measured after 24 hrs by MTT assay (reference value: 46.5%); format: functional; settings: read-out: Activity
Summary of the method: as §1

[13] = Metal chelating activity assessed as compound-Al3+ complex formation at 37.5 uM after 30 mins by UV-Visible spectrophotometric method
[14] = Metal chelating activity assessed as compound-Cu2+ complex formation by measuring red shift at 37.5 uM after 30 mins by UV-Visible spectrophotometric method
PC-12 [15] = assay: Protection against H2O2-induced cell injury in rat PC12 cells assessed as cell viability preincubated for 2 hrs followed by H2O2 addition measured after 24 hrs by MTT assay; format: functional, cell-based
Summary of the method: as §1

[16] = target: Acetylcholinesterase (Electrophorus electricus) (UniProt O42275); assay: Inhibition of electric eel AChE at 50 uM using acetylthiocholine as substrate incubated for 15 mins by Ellman's method relative to control

Sequence of BuChE (butyrylcholinesterase) (P81908 whole entry): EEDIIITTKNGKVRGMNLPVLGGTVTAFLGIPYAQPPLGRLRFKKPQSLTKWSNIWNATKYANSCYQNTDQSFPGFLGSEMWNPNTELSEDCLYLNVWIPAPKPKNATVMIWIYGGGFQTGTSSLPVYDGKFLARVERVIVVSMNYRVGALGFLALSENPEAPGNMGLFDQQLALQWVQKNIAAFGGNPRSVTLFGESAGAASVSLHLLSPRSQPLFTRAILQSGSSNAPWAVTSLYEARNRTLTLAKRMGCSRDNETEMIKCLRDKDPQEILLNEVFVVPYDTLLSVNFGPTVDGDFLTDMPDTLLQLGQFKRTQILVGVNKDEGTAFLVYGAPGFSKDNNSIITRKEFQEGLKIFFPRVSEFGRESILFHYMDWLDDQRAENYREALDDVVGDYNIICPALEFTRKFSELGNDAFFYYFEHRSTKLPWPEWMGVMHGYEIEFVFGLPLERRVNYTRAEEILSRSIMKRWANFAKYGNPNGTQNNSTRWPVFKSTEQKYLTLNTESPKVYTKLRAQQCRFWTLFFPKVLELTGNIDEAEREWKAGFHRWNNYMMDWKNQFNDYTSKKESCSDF
Sequence of Cholinesterase (P81908 whole entry): as above
Sequence of Acetylcholinesterase (O42275 whole entry): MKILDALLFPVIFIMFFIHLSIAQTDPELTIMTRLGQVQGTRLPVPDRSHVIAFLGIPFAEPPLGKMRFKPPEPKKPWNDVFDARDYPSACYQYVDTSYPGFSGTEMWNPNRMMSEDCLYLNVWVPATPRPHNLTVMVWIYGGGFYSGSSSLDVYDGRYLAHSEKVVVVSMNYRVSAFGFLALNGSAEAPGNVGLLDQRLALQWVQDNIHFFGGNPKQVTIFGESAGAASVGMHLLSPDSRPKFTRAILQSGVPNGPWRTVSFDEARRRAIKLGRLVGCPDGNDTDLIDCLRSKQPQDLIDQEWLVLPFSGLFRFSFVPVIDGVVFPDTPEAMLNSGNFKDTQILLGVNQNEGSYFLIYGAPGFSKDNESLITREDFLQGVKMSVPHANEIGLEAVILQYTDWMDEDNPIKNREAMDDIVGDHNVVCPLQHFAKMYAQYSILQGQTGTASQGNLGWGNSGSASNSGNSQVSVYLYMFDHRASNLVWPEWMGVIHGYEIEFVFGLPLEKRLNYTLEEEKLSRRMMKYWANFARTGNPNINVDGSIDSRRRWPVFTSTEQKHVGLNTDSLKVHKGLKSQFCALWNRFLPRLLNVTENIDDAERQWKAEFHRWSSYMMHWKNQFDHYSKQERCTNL
Sequence of Acetylcholinesterase (Electrophorus electricus) (O42275 24-633 limits assumed): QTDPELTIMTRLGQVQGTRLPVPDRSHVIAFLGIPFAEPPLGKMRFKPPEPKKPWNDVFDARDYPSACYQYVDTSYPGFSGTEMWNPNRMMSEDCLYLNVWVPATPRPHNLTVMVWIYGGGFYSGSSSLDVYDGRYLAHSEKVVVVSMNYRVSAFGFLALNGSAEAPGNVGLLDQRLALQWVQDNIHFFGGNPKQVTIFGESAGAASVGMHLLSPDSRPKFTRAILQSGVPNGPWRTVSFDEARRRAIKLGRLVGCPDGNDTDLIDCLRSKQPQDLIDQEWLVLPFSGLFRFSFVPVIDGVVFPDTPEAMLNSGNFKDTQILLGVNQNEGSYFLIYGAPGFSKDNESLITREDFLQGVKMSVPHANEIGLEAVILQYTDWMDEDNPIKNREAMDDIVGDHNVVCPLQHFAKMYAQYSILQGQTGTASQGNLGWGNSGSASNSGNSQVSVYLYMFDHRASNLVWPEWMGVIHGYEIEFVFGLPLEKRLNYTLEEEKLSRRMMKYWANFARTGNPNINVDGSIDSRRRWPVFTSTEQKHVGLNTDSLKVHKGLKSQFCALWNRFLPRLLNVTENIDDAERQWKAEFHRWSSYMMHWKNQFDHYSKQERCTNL

With CC(=O)c1ccc(OCCCCN2CCCCC2)cc1O the pIC50 [1] was 5.60, the inhibition at 10 µM [2] was < 5% and the inhibition at 0.25 h, 50 µM [3] was 21.4%. For the same molecule, the Activity [4] was 1 equiv and the pIC50 (Acetylcholinesterase) was 5.06.

In the case of CC(=O)c1ccc(OCCCCCCN2CCN(Cc3ccccc3)CC2)cc1O, the pIC50 [1] was 4.51, the inhibition at 10 µM [2] was < 5% and the Ratio IC50 [5] was 4.5. For the same molecule, the Activity [4] was 1.3 equiv, the pIC50 (Acetylcholinesterase) was 4.77 and the pIC50 (Cholinesterase) was 4.12.

For CCn1cc(C(=O)O)c(=O)c2cc(F)c(N3CCNCC3)nc21 [ENOXACIN], the Papp [6] was 0.47 to 0.9 ×10⁻⁶ cm/s.

In the case of CC(=O)c1ccc(OCCCN2CCCC2)cc1O, the pIC50 [1] was 6.21, the inhibition at 10 µM [2] was < 5% and the inhibition at 0.25 h, 50 µM [3] was < 5%. For the same molecule, the Activity [4] was 1 equiv and the pIC50 (Acetylcholinesterase) was 4.38.

Molecule CCn1cc(C(=O)O)c(=O)c2cc(F)c(N3CCNCC3)cc21 [NORFLOXACIN] has a Papp [6] of 0.1 to 0.42 ×10⁻⁶ cm/s.

For CC(=O)c1ccc(OCCCCCN2CCN(Cc3ccccc3)CC2)cc1O, the pIC50 [1] was 4.57, the inhibition at 10 µM [2] was < 5% and the Ratio IC50 [5] was 5.4. It also gave an Activity [4] of 1.3 equiv, a pIC50 (Acetylcholinesterase) of 5.07 and a pIC50 (Cholinesterase) of 4.34.

For CC(=O)c1ccc(OCCCCN2CCN(c3ccccn3)CC2)cc1O, the pIC50 [1] was 4.92, the inhibition at 10 µM [2] was < 5% and the inhibition at 0.25 h, 50 µM [3] was < 5%. For the same molecule, the Activity [4] was 1.1 equiv and the pIC50 (Acetylcholinesterase) was 4.74.

For CC(=O)c1ccc(OCCCCCN2CCN(c3ncccn3)CC2)cc1O, the pIC50 [1] was 4.81, the inhibition at 10 µM [2] was < 5% and the Ratio IC50 [5] was 2.6. For the same molecule, the Activity [4] was 1 equiv, the pIC50 (Acetylcholinesterase) was 4.29 and the pIC50 (Cholinesterase) was 3.86.

In the case of Cn1c(=O)c2c(ncn2C)n(C)c1=O [CAFFEINE], the Papp [6] was 1.28 to 1.3 ×10⁻⁶ cm/s.

For CC(=O)c1ccc(OCCCN2CCCCC2)cc1O, the pIC50 [1] was 5.55, the inhibition at 10 µM [2] was < 5% and the inhibition at 0.25 h, 50 µM [3] was < 5%. For the same molecule, the Activity [4] was 1.1 equiv and the pIC50 (Acetylcholinesterase) was 4.53.

For Cn1c(=O)c2[nH]cnc2n(C)c1=O.O [THEOPHYLLINE], the Papp [6] was 0.1 to 0.12 ×10⁻⁶ cm/s.

For CC(=O)c1ccc(OCCCN2CCN(c3ncccn3)CC2)cc1O, the pIC50 [1] was 4.82, the inhibition at 10 µM [2] was < 5% and the inhibition at 0.25 h, 50 µM [3] was < 5%. The Activity [4] was 0.95 equiv and the pIC50 (Acetylcholinesterase) was 4.58.

For CC(=O)c1ccc(OCCCCCN2CCCC2)cc1O, the pIC50 [1] was 5.46, the inhibition at 10 µM [2] was < 5% and the Ratio IC50 [5] was 5.9. For the same molecule, the Activity [4] was 1 equiv, the pIC50 (Acetylcholinesterase) was 5.20 and the pIC50 (Cholinesterase) was 4.43.

Work on Clc1cccc(Cl)c1N=C1NCCN1 [CLONIDINE] yielded a Papp [6] of 5.1 to 5.3 ×10⁻⁶ cm/s.

With CC(=O)c1ccc(OCCCCCCN2CCCC2)cc1O the pIC50 [1] was 4.91, the inhibition at 10 µM [2] was < 5% and the Ratio IC50 [5] was 11.9. It also gave an Activity [4] of 1 equiv, a pIC50 (Acetylcholinesterase) of 5.41 and a pIC50 (Cholinesterase) of 4.33.

With CC(=O)c1ccc(OCCCCN2CCCC2)cc1O the pIC50 [1] was 5.74, the inhibition at 10 µM [2] was < 5% and the inhibition at 0.25 h, 50 µM [3] was 18.4%. It also gave an Activity [4] of 1 equiv and a pIC50 (Acetylcholinesterase) of 4.78.

For CC(=O)c1ccc(OCCCCCCN2CCCCC2)cc1O, the pIC50 [1] was 4.58, the inhibition at 10 µM [2] was < 5% and the Ratio IC50 [5] was 15.8. The Activity [4] was 0.98 equiv, the pIC50 (Acetylcholinesterase) was 5.54 and the pIC50 (Cholinesterase) was 4.34.

For CN1C(C(=O)Nc2ccccn2)=C(O)c2ccccc2S1(=O)=O [PIROXICAM], the Papp [6] was 0.72 to 2.5 ×10⁻⁶ cm/s.

With CC(=O)c1ccc(OCCCN2CCN(Cc3ccccc3)CC2)cc1O the pIC50 [1] was 5.17, the viability at 1 µM (PC-12 [7]) was 59.6% and the inhibition at 10 µM [2] was < 5%. The inhibition [8] was “Active”, the Activity [9] was 0.99 molar ratio and the Activity [10] was “inactive”. For the same molecule, the Ratio IC50 [5] was 32.7, the Activity [11] was “inactive” and the viability at 10 µM (PC-12 [12]) was 73.3%. The Activity [13] was “inactive”, the Activity [14] was “Active” and the Papp [6] was 13.3 ×10⁻⁶ cm/s. For the same molecule, the Activity (PC-12 [15]) was “Dose-dependent effect”, the Activity [4] was 1.5 equiv and the pIC50 (Acetylcholinesterase) was 6.02. For the same molecule, the pIC50 (Cholinesterase) was 4.50.

In the case of CC(=O)c1ccc(OCCCCCCN2CCN(c3ncccn3)CC2)cc1O, the pIC50 [1] was 4.46, the inhibition at 10 µM [2] was < 5% and the inhibition at 0.25 h, 50 µM [3] was < 5%. It also gave an Activity [4] of 0.98 equiv and a pIC50 (Acetylcholinesterase) of 4.24.

For CC(=O)c1ccc(OCCCCCN2CCCCC2)cc1O, the pIC50 [1] was 5.21, the inhibition at 10 µM [2] was < 5% and the inhibition at 0.25 h, 50 µM [3] was 27.9%. The Activity [4] was 1.1 equiv and the pIC50 (Acetylcholinesterase) was 5.26.

For CC(=O)c1ccc(OCCCCCN2CCN(c3ccccn3)CC2)cc1O, the pIC50 [1] was 4.78, the inhibition at 10 µM [2] was < 5% and the inhibition at 0.25 h, 50 µM [3] was < 5%. It also gave an Activity [4] of 0.99 equiv and a pIC50 (Acetylcholinesterase) of 4.66.

For CC(=O)c1ccc(O)cc1O, the inhibition at 0.25 h, 50 µM [3] was < 5%, the inhibition [16] was < 5% and the Activity [4] was 2.5 equiv.

In the case of CC(=O)c1ccc(OCCCCCCN2CCN(c3ccccn3)CC2)cc1O, the pIC50 [1] was 4.68, the inhibition at 10 µM [2] was < 5% and the inhibition at 0.25 h, 50 µM [3] was < 5%. It also gave an Activity [4] of 1.1 equiv and a pIC50 (Acetylcholinesterase) of 4.59.

In the case of CC(=O)c1ccc(OCCCN2CCN(c3ccccn3)CC2)cc1O, the pIC50 [1] was 4.93, the inhibition at 10 µM [2] was < 5% and the inhibition at 0.25 h, 50 µM [3] was 8.8%. For the same molecule, the Activity [4] was 0.98 equiv and the pIC50 (Acetylcholinesterase) was 4.82.

For CC(=O)c1ccc(OCCCCN2CCN(Cc3ccccc3)CC2)cc1O, the pIC50 [1] was 4.80, the inhibition at 10 µM [2] was < 5% and the inhibition at 0.25 h, 50 µM [3] was 11.5%. For the same molecule, the Activity [4] was 1.4 equiv and the pIC50 (Acetylcholinesterase) was 5.66.

C[C@]12CC[C@H]3[C@@H](CCC4=CC(=O)CC[C@@]43C)[C@@H]1CC[C@@H]2O [TESTOSTERONE] gave a Papp [6] of 16.3 to 17 ×10⁻⁶ cm/s.

In the case of CC(=O)c1ccc(OCCCCN2CCN(c3ncccn3)CC2)cc1O, the pIC50 [1] was 4.82, the inhibition at 10 µM [2] was < 5% and the inhibition at 0.25 h, 50 µM [3] was < 5%. For the same molecule, the Activity [4] was 0.98 equiv and the pIC50 (Acetylcholinesterase) was 4.56.
